The test system of test [1] is Salmonella typhimurium. Nature of the test: Antibacterial activity against Salmonella Typhimurium assessed as LPS neutralisation by LAL assay at 5 uM. The following applies: Salmonella enterica subsp. enterica serovar Typhimurium. Format: functional, organism-based.
In test [2] the test system is Escherichia coli. Nature of the test: Antibacterial activity against Escherichia coli 055:B5 assessed as LPS neutralisation by LAL assay. Format: functional, organism-based. A digest of the protocol:
(§1)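 LPS was used at 0.04 units: 0.01 ng for E. coli 055:B5, 0.01 ng for E. coli 0111:B4, 0.003 ng for K. pneumoniae, 0.01 ng for P. aeruginosa, 0.03 ng for S. typhimurium and 0.03 ng for S. marcescens. IC50 came from sigmoidal fits of dose-response curves.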

Test [3] concerns Klebsiella pneumoniae. Nature of the test: Antibacterial activity against Klebsiella pneumoniae assessed as LPS neutralisation by LAL assay at 5 uM. It is filed as functional, organism-based.
For test [4], the system named is Escherichia coli. Kind of test: Antibacterial activity against Escherichia coli 0111:B4 assessed as LPS neutralisation by LAL assay. It is filed as functional, organism-based. A digest of the protocol: as §1
In test [5] the test system is Pseudomonas aeruginosa. Nature of the test: Antibacterial activity against Pseudomonas aeruginosa assessed as LPS neutralisation at 5 uM by LAL assay. It is filed as functional, organism-based.
Test [6] relates to Salmonella typhimurium. Nature of the test: Antibacterial activity against Salmonella Typhimurium assessed as LPS neutralisation by LAL assay. It is filed as functional, organism-based, Salmonella enterica subsp. enterica serovar Typhimurium. The following applies: Salmonella enterica. The essentials: as §1
The test system of test [7] is Serratia marcescens. Nature of the test: Antibacterial activity against Serratia marcescens assessed as LPS neutralisation by LAL assay. Format: functional, organism-based. The essentials: as §1
The subject of test [8] is Pseudomonas aeruginosa. Nature of the test: Antibacterial activity against Pseudomonas aeruginosa assessed as LPS neutralisation by LAL assay. Format: functional, organism-based. The essentials:
as §1

Test [9] deals with Klebsiella pneumoniae. Nature of the test: Antibacterial activity against Klebsiella pneumoniae assessed as LPS neutralisation by LAL assay. It is filed as functional, organism-based. A digest of the protocol:
as §1

Test [10] deals with Escherichia coli. Kind of test: Antibacterial activity against Escherichia coli 0111:B4 assessed as LPS neutralisation at 5 uM by LAL assay. It is filed as functional, organism-based.
Test [11] relates to Mus musculus. Nature of the test: Survival of Escherichia coli 055:B5 LPS-challenged C57/BL6 mouse at 5 mg/kg, ip after 120 hrs relative 10 control. Format: functional, organism-based. Details: dose 5 mg/kg. A digest of the protocol: (§2)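 Male C57/BL6 mice (n = 4–8/group) received a lethal LPS dose: 500 µg for E. coli 0111:B4, 600 µg for E. coli 055:B5 and 600 µg for Salmonella. LPS was premixed with compound in 2% DMSO v/v for 30 min, then injected i.p. Controls got DMSO alone or compound alone. Survival was followed for up to 120 h, and mean survival time was compared by Student's t-test.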

Test [12] deals with Mus musculus. Kind of test: Survival of Escherichia coli 055:B5 LPS-challenged C57/BL6 mouse at 50 mg/kg, ip after 120 hrs relative to control. Format: functional. The following applies: route intraperitoneal. The essentials: as §2
The test system of test [13] is Mus musculus. Nature of the test: Survival of Salmonella LPS-challenged C57/BL6 mouse at 50 mg/kg, ip after 120 hrs relative to control. Format: functional. Conditions: route intraperitoneal. The essentials: as §2
Test [14] relates to Mus musculus. Nature of the test: Survival of Escherichia coli 0111:B4 LPS-challenged C57/BL6 mouse at 50 mg/kg, ip after 120 hrs relative to control. The following applies: route intraperitoneal. It is filed as functional. The essentials: as §2
The test system of test [15] is Serratia marcescens. Nature of the test: Antibacterial activity against Serratia marcescens assessed as LPS neutralisation by LAL assay at 5 uM. Format: functional, organism-based.

The structures appear in SMILES notation. pIC50: −log10 of the molar value. Calls of active or inactive are those of the source. No cut-off for these calls is given here.

Take `CC(C)CCOc1c2cccc1Cc1cc(CCC(=O)O)cc(c1O)Cc1cccc(c1OCCC(C)C)Cc1cc(CCC(=O)O)cc(c1O)C2`: the outcome in [1], in test [3] and in [5] was inactive. Besides, the pIC50 in test [2] and in [4] was under 5.30 in each case.
For `CC(C)(C)c1cc2c(OCCCCN)c(c1)Cc1cc(C(C)(C)C)cc(c1OCCCCNC(=N)N)Cc1cc(C(C)(C)C)cc(c1OCCCCNC(=N)N)Cc1cc(C(C)(C)C)cc(c1OCCCCNC(=N)N)C2`, the pIC50 (commonly −log10 of the IC50, conventionally taken in molar units) in test [2] is 7.00; in [6] it was 6.22; in test [7], 5.49; in test [4], 6.40; in test [8], 6.10; in test [9], 6.30.
For `NCCNC(=O)COc1c2cccc1Cc1cccc(c1O)Cc1cccc(c1OCC(=O)NCCN)Cc1cccc(c1O)C2`, the negative-log IC50 (pIC50) in test [2] and in test [6] was under 5.30 in each case. Further, the result in test [3], in [5] and in test [10] was inactive.
Turning to `CN(C)CCNC(=O)COc1c2cccc1Cc1cccc(c1OCC(=O)NCCN(C)C)Cc1cccc(c1OCC(=O)NCCN(C)C)Cc1cccc(c1OCC(=O)NCCN(C)C)C2` [OTX-008], the outcome in [1] and in [5] was inactive. For the same compound, the pIC50 was 5.47 in test [2], under 5.30 in test [7], under 5.30 in test [4] and 5.82 in [9].
Take `CC(C)CCOc1c2cccc1Cc1cc(CCCOP(=O)(O)O)cc(c1O)Cc1cccc(c1OCCC(C)C)Cc1cc(CCCOP(=O)(O)O)cc(c1O)C2`: the outcome in [1], in [3], in test [5] and in test [10] was inactive. Moreover, in [2], the pIC50 was under 5.30.
On to `CC(C)CCOc1c2cccc1Cc1cc(CCCOS(=O)(=O)O)cc(c1O)Cc1cccc(c1OCCC(C)C)Cc1cc(CCCOS(=O)(=O)O)cc(c1O)C2`, for which the outcome in test [1] and in test [5] was inactive. The pIC50 was 5.30 in test [2], 5.38 in test [7], 5.30 in [4] and 5.68 in [9].
With `CCCc1cc2c(OCC(=O)NCCN(C)C)c(c1)Cc1cc(CC(C)C)cc(c1OCC(=O)NCCN(C)C)Cc1cc(CCC)cc(c1OCC(=O)NCCN(C)C)Cc1cc(CC(C)C)cc(c1OCC(=O)NCCN(C)C)C2`, the negative logarithm of the IC50 (pIC50) is 5.42 in test [2]; 5.51 in test [6]; 5.43 in test [4]; under 5.30 in [8]; 5.68 in test [9].
For `CCCc1cc2c(OCC(=O)NCCN(C)C)c(c1)Cc1cc(CCC)cc(c1OCC(=O)NCCN(C)C)Cc1cc(CCC)cc(c1OCC(=O)NCCN(C)C)Cc1cc(CCC)cc(c1OCC(=O)NCCN(C)C)C2`, the pIC50 is 5.36 in test [2], 5.39 in test [6], under 5.30 in test [4] and 7.10 in test [9]. The result in test [5] was inactive.
For `CC(C)CCOc1c2cc(CCC(=O)NCCN(C)C)cc1Cc1cc(CCC(=O)NCCN(C)C)cc(c1OCCC(C)C)Cc1cc(CCC(=O)NCCN(C)C)cc(c1OCCC(C)C)Cc1cc(CCC(=O)NCCN(C)C)cc(c1OCCC(C)C)C2` the same measures were under 5.30, 5.49, under 5.30, 5.62 and “inactive”.
Take `CC(C)Cc1cc2c(OCC(=O)NCCN(C)C)c(c1)Cc1cc(CC(C)C)cc(c1OCC(=O)NCCN(C)C)Cc1cc(C(C)C)cc(c1OCC(=O)NCCN(C)C)Cc1cc(CC(C)C)cc(c1OCC(=O)NCCN(C)C)C2`: the negative-log IC50 (pIC50) in test [2] is 8.22; in test [6] it was 6.40; in test [4], 5.51; in [8], 5.38; in [9], 6.00. Moreover, the result in test [11] was inactive. The values for the survival at 50 mg/kg in test [12] and in [13] were 60% and 80%, respectively.
For the compound `CC(C)(C)c1cc2c(OCc3cn(CCN)nn3)c(c1)Cc1cc(C(C)(C)C)cc(c1OCc1cn(CCN)nn1)Cc1cc(C(C)(C)C)cc(c1OCc1cn(CCN)nn1)Cc1cc(C(C)(C)C)cc(c1OCc1cn(CCN)nn1)C2`, the pIC50 is 7.30 in test [2]; 5.96 in test [6]; under 5.30 in [7]; 5.66 in test [4]; 5.59 in test [8]; 6.00 in [9]. Besides, the result in test [11] was inactive. Moreover, the survival at 50 mg/kg in [14] stood at 25%; in test [13] it was 100%.
On to `N=C(N)NCCOc1c2cccc1Cc1cccc(c1O)Cc1cccc(c1OCC(=O)NC(=N)N)Cc1cccc(c1O)C2`, for which the negative-log IC50 (pIC50) is 5.39 in test [2], under 5.30 in test [6] and 5.41 in test [4]. The outcome in [3] and in test [5] was inactive.
Turning to `CN(C)CCNC(=O)COc1c2cccc1Cc1cccc(c1O)Cc1cccc(c1OCC(=O)NCCN(C)C)Cc1cccc(c1O)C2`, the pIC50 in [2], in [6] and in test [4] was under 5.30 each time. In addition, the outcome in test [3] and in [5] was inactive.
`CCCc1cc2c(OCC(=O)NCCN(C)C)c(c1)Cc1cc(CCC)cc(c1OCC(=O)NCCN(C)C)Cc1cc(CCC)cc(c1OCC(=O)NCCN(C)C)Cc1cc(OCC(=O)NCCN(C)C)cc(c1CCC)C2`: the pIC50 in test [2] was 7.30; in [6] it was 6.10; in test [4], 5.57; in [9], 6.40. For the same compound, the outcome in test [15] and in test [5] was inactive.
As for `CC(C)(C)c1cc2c(O)c(c1)Cc1cc(C(C)(C)C)cc(c1OCCNC(=N)N)Cc1cc(C(C)(C)C)cc(c1O)Cc1cc(C(C)(C)C)cc(c1OCCN)C2`, the pIC50 in test [2] is 5.39; in test [6], 5.59; in test [4] it was under 5.30. The outcome in [3] and in [5] was inactive.
As to `CC(C)(C)c1cc2c(OCCCCN)c(c1)Cc1cc(C(C)(C)C)cc(c1OCCCCN)Cc1cc(C(C)(C)C)cc(c1OCCCCN)Cc1cc(C(C)(C)C)cc(c1OCCCCN)C2`, the pIC50 in test [2] was 5.89; in [6], 6.70; in test [7], 5.35; in test [4] it was 7.00; in [8] it was 6.30; in test [9], 6.30.
`CN(C)CCNC(=O)COc1c2cc(C(C)(C)C)cc1Cc1cc(C(C)(C)C)cc(c1OCC(=O)NCCN(C)C)Cc1cc(C(C)(C)C)cc(c1OCC(=O)NCCN(C)C)Cc1cc(C(C)(C)C)cc(c1OCC(=O)NCCN(C)C)C2`: the pIC50 in [2] is under 5.30; in test [6], 6.22; in test [7], 5.47; in [4] it was 5.85; in test [8], under 5.30; in test [9], 5.82.
As for `CC(C)(C)c1cc2c(O)c(c1)Cc1cc(C(C)(C)C)cc(c1OCCNC(=N)N)Cc1cc(C(C)(C)C)cc(c1O)Cc1cc(C(C)(C)C)cc(c1OCCNC(=N)N)C2`, the negative logarithm of the IC50 (pIC50) in test [2] was under 5.30; in test [6] it was 5.36. Also, the result in [3] and in test [5] was inactive.
For the compound `CC(C)(C)c1cc2c(OCC(=O)NCCN)c(c1)Cc1cc(C(C)(C)C)cc(c1OCC(=O)NCCN)Cc1cc(C(C)(C)C)cc(c1OCC(=O)NCCN)Cc1cc(C(C)(C)C)cc(c1OCC(=O)NCCN)C2`, the pIC50 is 6.05 in test [2]; 6.22 in test [6]; 5.82 in [7]; 5.80 in test [4]; 6.10 in test [8]; 6.52 in [9].
Regarding `CC(C)(C)c1cc2c(OCc3cn(CCN)nn3)c(c1)Cc1cc(C(C)(C)C)cc(c1OCc1cn(CCN)nn1)Cc1cc(OCc3cnnn3CCN)cc(c1C(C)(C)C)Cc1cc(C(C)(C)C)cc(c1OCc1cn(CCN)nn1)C2`, the outcome in test [1] and in [15] was inactive. Further, the pIC50 in test [2] is 6.22; in test [4], 5.82; in test [8] it was 6.00; in [9] it was 6.05.
For `C=CCc1cc2c(OCC(=O)NCCN(C)C)c(c1)Cc1cc(CC(=C)C)cc(c1OCC(=O)NCCN(C)C)Cc1cc(CC=C)cc(c1OCC(=O)NCCN(C)C)Cc1cc(CC(=C)C)cc(c1OCC(=O)NCCN(C)C)C2`, the negative-log IC50 (pIC50) was 5.44 in [2], under 5.30 in [6], 5.33 in test [4] and under 5.30 in test [8]. Further, the result in test [3] was inactive.

The values are drawn from ChEMBL document CHEMBL1138855, “Topomimetics of amphipathic beta-sheet and helix-forming bactericidal peptides neutralize lipopolysaccharide endotoxins” (J Med Chem, 2006).
